Each block holds one molecule with its values, some of them ahead of it.
How the values were obtained:
[1] = biological target: T1, Endothelin receptor type B (Mus musculus, UniProt P48302); assay: Displacement of [125I]ET1 from endothelin B receptor in DBA mouse microsomes; set-up: species or system Microsome
T1 sequence (P48302 whole entry): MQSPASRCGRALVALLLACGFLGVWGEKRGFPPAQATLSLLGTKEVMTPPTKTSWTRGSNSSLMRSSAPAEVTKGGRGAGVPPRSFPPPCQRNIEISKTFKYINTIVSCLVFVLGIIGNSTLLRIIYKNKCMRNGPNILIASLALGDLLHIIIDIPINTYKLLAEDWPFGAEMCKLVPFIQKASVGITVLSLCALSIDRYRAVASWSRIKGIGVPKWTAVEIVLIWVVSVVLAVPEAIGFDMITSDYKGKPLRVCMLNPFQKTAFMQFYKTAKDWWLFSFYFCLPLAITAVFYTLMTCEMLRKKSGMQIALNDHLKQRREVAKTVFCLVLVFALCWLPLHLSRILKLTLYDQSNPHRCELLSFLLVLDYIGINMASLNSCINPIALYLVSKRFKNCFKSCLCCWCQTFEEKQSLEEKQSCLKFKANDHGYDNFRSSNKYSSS
How it was run: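 Ventricular microsomes from DBA mice were prepared by homogenization and differential centrifugation in EDTA/HEPES/benzamidine buffers (pH 7.4). 10 µg membranes were incubated with 40 pM [125I]ET-1 and competitor (10 pM–100 µM) in Tris-HCl/154 mM NaCl/ascorbic acid (pH 7.4) at 37 °C for 4 h. Samples were filtered on GF/B and gamma counted. A two-site nonlinear fit gave the low-affinity IC50, which was converted to Ki by Cheng–Prusoff (KD 208 pM).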

[2] = Biodistribution in C57BL/6 mouse duodenal content assessed as drug uptake index at 0.3 to 1 mmol/kg, iv after 30 mins; assay type: ADME, organism-based; settings: in vivo, 0.5 h, in the assay text read “0.3 to 1 nmol/kg” for “0.3 to 1 mmol/kg”
How it was run: (§1)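 Adult C57BL/6 mice (male and female, 25–30 g), tail-vein cannulated under isoflurane/N2O/O2, allowed ~1 h recovery, conscious under light restraint. [18F]tracer 0.2–2.0 MBq (0.3–1.0 nmol/kg) given as iv bolus. Killed by iv pentobarbitone 200 mg/kg at 30 min. Duodenal contents were moved directly into weighed vials, and duodenal wall was blotted. Gamma counting. Uptake index = (cpm/g tissue)/(cpm injected/g body weight).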

[3] = Biodistribution in C57BL/6 mouse duodenal wall content assessed as drug uptake index at 0.3 to 1 mmol/kg, iv after 30 mins; assay type: ADME, organism-based; settings: in vivo, 0.5 h, in the assay text read “0.3 to 1 nmol/kg” for “0.3 to 1 mmol/kg”; how it was run: as §1
Plasma [4] = assay: Protein binding in Wistar rat plasma at 19 MBq; assay type: ADME, cell-free
How it was run: (§2)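 Plasma from one anesthetized male Wistar rat (350 g), taken by cardiac puncture and stored at −20 °C overnight. 0.5 ml samples were incubated with 19 MBq [18F]tracer at 37 °C for 1, 2.5, 20 and 60 min. Protein was precipitated with ice-cold acetonitrile and centrifuged. Pellet and supernatant radioactivity were measured for protein binding. Supernatant was analyzed by gradient radio-RP-HPLC (C18, water/acetonitrile with 0.1% TFA).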

Plasma [5] = assay: Stability in Wistar rat plasma assessed as compound remaining at 19 MBq; assay type: ADME, cell-free; how it was run: as §2
Rattus norvegicus [6] = assay: Stability in Wistar rat assessed as compound remaining at 40 MBq, iv after 2.5 mins; assay type: ADME, organism-based; settings: in vivo
How it was run: (§3)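 Single rat given 40 MBq [18F]tracer as an iv tail-vein bolus. Blood (600–800 µl) was drawn from a tail-artery catheter at 2.5, 10, 20 and 60 min and centrifuged to plasma. Proteins were precipitated with ice-cold acetonitrile. Supernatant was spiked with 10 µg unlabeled reference and analyzed by radio-RP-HPLC.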

Rattus norvegicus [7] = assay: Stability in Wistar rat assessed as compound remaining at 40 MBq, iv after 10 mins; assay type: ADME, organism-based; settings: in vivo; how it was run: as §3
Plasma [8] = assay: Stability in C57BL/6 mouse plasma assessed as compound remaining after 5 mins; assay type: ADME, cell-free
How it was run: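 C57BL/6 mice (adult, both sexes) were prepared as for biodistribution and given [18F]tracer as a 100 µl tail-vein bolus. Killed by iv pentobarbitone at 5 or 20 min. Cardiac blood was centrifuged, and plasma from two mice was pooled. After acetonitrile protein precipitation, supernatant was spiked with 10 µg unlabeled reference and analyzed by radio-RP-HPLC.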

[9] = Drug level in C57BL/6 mouse bile at 6.6 MBq, iv after 3 to 4 mins; assay type: ADME, organism-based; settings: in vivo
How it was run: (§4)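 Female C57BL/6 mice (22–23 g) under isoflurane 2% anesthesia with tail-vein catheters were imaged two at a time in a quadHIDAC small-animal PET scanner. [18F]tracer (6.6 MBq in 100 µl, saline flush) was injected 30 s after acquisition start. List-mode data were collected for 2 h and reconstructed iteratively. Radioactivity (cps/ml) was read from ROIs over organs in five coronal planes.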

[10] = Drug level in C57BL/6 mouse urine at 6.6 MBq, iv after 5 to 60 mins; assay type: ADME, organism-based; settings: in vivo; how it was run: as §4
Plasma [11] = assay: Stability in plasma assessed as compound remaining after 20 mins

SMILES: COc1ccc(C2(O)OC(=O)C(c3ccc4c(c3)OCO4)=C2Cc2cc(OC)c(OC)c(OCCF)c2)cc1 (stereo unspecified)
- Ki [1]: 240 nM

SMILES: COc1cc(CC2=C(c3ccc4c(c3)OCO4)C(=O)OC2(O)c2ccc(OCCBr)cc2)cc(OC)c1OC (stereo unspecified)
- Ki [1]: 72 nM

SMILES: COc1ccc(C2(O)OC(=O)C(c3ccc4c(c3)OCO4)=C2Cc2cc(OC)c(OC)c(OCC[18F])c2)cc1 (stereo unspecified)
- Drug uptake [2]: 33
- Drug uptake [3]: 9
- PPB (Plasma [4]): 4.6%
- Stability (Plasma [5]): Stable
- Stability (Rattus norvegicus [6]): Stable
- Stability (Rattus norvegicus [7]): Stable
- Stability (Plasma [8]): Stable
- Drug uptake [9]: 6000 cps/ml
- Drug uptake [10]: 200 cps/ml
- Stability (Plasma [11]): Stable

SMILES: COc1cc(CC2=C(c3ccc4c(c3)OCO4)C(=O)OC2(O)c2ccc(OCCF)cc2)cc(OC)c1OC (stereo unspecified)
- Ki [1]: 98 nM

SMILES: COc1ccc(C2(O)OC(=O)C(c3ccc4c(c3)OCO4)=C2Cc2cc(OC)c(OC)c(OCCBr)c2)cc1 (stereo unspecified)
- Ki [1]: 170 nM

The remaining lines, values ahead:

- Ki [1]: 96 nM
SMILES: COc1cc(CC2=C(c3ccc4c(c3)OCO4)C(=O)OC2(O)c2ccc(OCCOS(=O)(=O)c3ccc(C)cc3)cc2)cc(OC)c1OC (stereo unspecified)

- Ki [1]: 1.26 nM
SMILES: COc1ccc(C2(O)OC(=O)C(c3ccc4c(c3)OCO4)=C2Cc2cc(OC)c(OC)c(OCCOS(=O)(=O)c3ccc(C)cc3)c2)cc1 (stereo unspecified)

From ChEMBL document CHEMBL1152618, “PET-compatible endothelin receptor radioligands: synthesis and first in vitro and in vivo studies” (Bioorg Med Chem, 2009)
